# Measurements gathered from unrelated publications.
# Compare with care: the assays were run in different laboratories.
# CSF1R: Macrophage colony-stimulating factor 1 receptor (CSF1R, Homo sapiens, UniProt P07333)
SMILES,target,test,setting,measurement,value
Cn1cc(-c2cccc(N3CCc4c(sc5c4CC(C)(C)C5)C3=O)c2CO)cc(Nc2ccncn2)c1=O,CSF1R,"enzyme activity, inhibitor",1 µM,inhibition,6%
Cn1cncc1[C@](O)(COc1ccc(C#N)cc1-c1ccc(OC(F)(F)F)cc1)c1ccc(C#N)cc1,"Macrophage colony-stimulating factor 1 receptor, autoinhibited (CSF1R, Homo sapiens, UniProt P07333)","cell-free assay, competition with immobilised ligand",1 µM,remaining binding,93%
C#Cc1n[nH]c2c(-c3cn(C(C)c4ccccn4)c(=O)[nH]c3=O)cc(F)cc12 (centres unmarked),CSF1R,"enzyme activity, inhibitor",1 µM,inhibition,5.8%
COCc1c(-c2cc3cc(C)cc(OC)c3s2)c2c(N)ncnn2c1CN1CCNC(=O)C1,CSF1R,"cell-free assay, competition with immobilised ligand",1 µM,inhibition,100%
Cn1cc(-c2cc(F)cc(N3CCn4c(cc5c4CCCC5)C3=O)c2CO)cc(Nc2ccc(N3CCN(C4COC4)CC3)cn2)c1=O,CSF1R,"enzyme activity, inhibitor",0.1 µM,inhibition,13%
C#Cc1n[nH]c2c(-c3cn([C@@H](C)c4ccccc4)c(=O)[nH]c3=O)cc(F)cc12,CSF1R,"enzyme activity, inhibitor",0.1 µM,inhibition,4.9%
COc1ncccc1-c1cnn2ccc(N3CCN(C(=O)OC(C)C)CC3)nc12,CSF1R,"binding, competition with immobilised ligand",1 µM,remaining binding,100%
O=c1[nH]c2ccccc2n1C1CCN(Cc2ccc(-c3[nH]c4cc5ncnc5cc4nc3-c3ccccc3)cc2)CC1,CSF1R,cell-free assay,0.5 µM,remaining signal,97%
Nc1ncc(-c2nc(N3CCOCC3)nc(N3CCOCC3)n2)c(C(F)F)n1,CSF1R,"cell-free assay, competition with immobilised ligand",10 µM,remaining binding,14%
N#CC1(c2ccccn2)CCN(Cc2cc(C(=O)O)c(=O)n3ccccc23)CC1,CSF1R,"cell-free assay, competition with immobilised ligand",1 µM,remaining binding,95%
CC(C)(C)c1cc(C=C(C#N)C#N)cc(Br)c1O,CSF1R,"enzyme activity, inhibitor",0.5 µM,remaining activity,96.8%
